What was measured:
[1] = Cytotoxicity against human NCI-H460 cells assessed as decrease in cell viability after 72 hrs by MTT assay; assay type: functional, cell-based; conditions: NCI-H460, 72 h
Outline: (§1)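 Human NSCLC lines (ATCC) seeded at 2 × 10^3 cells/well, adhered overnight, then exposed 72 h to at least five concentrations of analogue in RPMI with ≤0.2% DMSO. MTT 0.5 mg/mL added for 4 h, formazan dissolved in DMSO, absorbance read at 570 nm. Viability relative to untreated cells. IC50 per experiment averaged over three independent triplicate runs on different days (mean ± SD). Cisplatin positive control.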

[2] = Cytotoxicity against human NCI-H292 cells assessed as decrease in cell viability after 72 hrs by MTT assay; assay type: functional, cell-based; conditions: NCI-H292, 72 h; outline: as §1

| SMILES | IC50 [1] [nM] | IC50 [2] [nM] |
| --- | --- | --- |
| COC1=C(C)C(=O)C2=C(C1=O)[C@H]1[C@@H]3CC4=C(C(=O)C(OC)=C(C)C4=O)[C@H](COC(=O)/C=C/c4ccc([N+](=O)[O-])cc4)N3[C@@H](C#N)[C@H](C2)N1C | 14 | 22 |
| COC1=C(C)C(=O)C2=C(C1=O)[C@H]1[C@@H]3CC4=C(C(=O)C(OC)=C(C)C4=O)[C@H](COC(=O)c4cccc(C(F)(F)F)c4)N3[C@@H](C#N)[C@H](C2)N1C | 30 | 49 |
| COC1=C(C)C(=O)C2=C(C1=O)[C@H]1[C@@H]3CC4=C(C(=O)C(OC)=C(C)C4=O)[C@H](COC(=O)/C=C/c4ccncc4)N3[C@@H](C#N)[C@H](C2)N1C | 20 | 20 |
| COC1=C(C)C(=O)C2=C(C1=O)[C@H]1[C@@H]3CC4=C(C(=O)C(OC)=C(C)C4=O)[C@H](COC(=O)/C=C/c4ccccc4Cl)N3[C@@H](C#N)[C@H](C2)N1C | 9 | 25 |
| COC1=C(C)C(=O)C2=C(C1=O)[C@H]1[C@@H]3CC4=C(C(=O)C(OC)=C(C)C4=O)[C@H](COC(=O)/C=C/c4c(F)c(F)c(F)c(F)c4F)N3[C@@H](C#N)[C@H](C2)N1C | 69 | 21 |
| COC1=C(C)C(=O)C2=C(C1=O)[C@H]1[C@@H]3CC4=C(C(=O)C(OC)=C(C)C4=O)[C@H](COC(=O)c4ccc(F)cc4)N3[C@@H](C#N)[C@H](C2)N1C | 22 | 56 |
| COC1=C(C)C(=O)C2=C(C1=O)[C@H]1[C@@H]3CC4=C(C(=O)C(OC)=C(C)C4=O)[C@H](COC(=O)c4ccccc4C(F)(F)F)N3[C@@H](C#N)[C@H](C2)N1C | 22 | 51 |
| COC1=C(C)C(=O)C2=C(C1=O)[C@H]1[C@@H]3CC4=C(C(=O)C(OC)=C(C)C4=O)[C@H](COC(=O)/C=C/c4ccc(F)cc4)N3[C@@H](C#N)[C@H](C2)N1C | 12 | 44 |
| COC1=C(C)C(=O)C2=C(C1=O)[C@H]1[C@@H]3CC4=C(C(=O)C(OC)=C(C)C4=O)[C@H](COC(=O)c4cccnc4)N3[C@@H](C#N)[C@H](C2)N1C | 6 | 6.4 |
| COC1=C(C)C(=O)C2=C(C1=O)[C@H]1[C@@H]3CC4=C(C(=O)C(OC)=C(C)C4=O)[C@H](COC(=O)/C=C/c4cccc(F)c4)N3[C@@H](C#N)[C@H](C2)N1C | 9.8 | 11 |
| COC1=C(C)C(=O)C2=C(C1=O)[C@H]1[C@@H]3CC4=C(C(=O)C(OC)=C(C)C4=O)[C@H](COC(=O)c4cccc(F)c4)N3[C@@H](C#N)[C@H](C2)N1C | 11 | 18 |
| COC1=C(C)C(=O)C2=C(C1=O)[C@H]1[C@@H]3CC4=C(C(=O)C(OC)=C(C)C4=O)[C@H](COC(=O)c4ccccn4)N3[C@@H](C#N)[C@H](C2)N1C | 2.2 | 3.7 |
| COC1=C(C)C(=O)C2=C(C1=O)[C@H]1[C@@H]3CC4=C(C(=O)C(OC)=C(C)C4=O)[C@H](COC(=O)/C=C/c4ccccc4)N3[C@@H](C#N)[C@H](C2)N1C | 18 | 19 |
| COC1=C(C)C(=O)C2=C(C1=O)[C@H]1[C@@H]3CC4=C(C(=O)C(OC)=C(C)C4=O)[C@H](COC(=O)CC(F)(F)F)N3[C@@H](C#N)[C@H](C2)N1C | 320 | 570 |
| COC1=C(C)C(=O)C2=C(C1=O)[C@H]1[C@@H]3CC4=C(C(=O)C(OC)=C(C)C4=O)[C@H](COC(=O)c4ccncc4)N3[C@@H](C#N)[C@H](C2)N1C | 1.6 | 1.1 |
| COC1=C(C)C(=O)C2=C(C1=O)[C@H]1[C@@H]3CC4=C(C(=O)C(OC)=C(C)C4=O)[C@H](COC(=O)c4ccc(C(F)(F)F)cc4)N3[C@@H](C#N)[C@H](C2)N1C | 24 | 60 |
| COC1=C(C)C(=O)C2=C(C1=O)[C@H]1[C@@H]3CC4=C(C(=O)C(OC)=C(C)C4=O)[C@H](COC(=O)c4ccccc4F)N3[C@@H](C#N)[C@H](C2)N1C | 10 | 30 |
| COC1=C(C)C(=O)C2=C(C1=O)[C@H]1[C@@H]3CC4=C(C(=O)C(OC)=C(C)C4=O)[C@H](CO)N3[C@@H](C#N)[C@H](C2)N1C | 160 | 220 |
| COC1=C(C)C(=O)C2=C(C1=O)[C@H]1[C@@H]3CC4=C(C(=O)C(OC)=C(C)C4=O)[C@H](COC(=O)/C=C/c4cccnc4)N3[C@@H](C#N)[C@H](C2)N1C | 2.8 | 4.9 |
| C/C=C(/C)C(=O)OC[C@H]1C2=C(C[C@H]3[C@H]4C5=C(C[C@@H]([C@H](C#N)N13)N4C)C(=O)C(C)=C(OC)C5=O)C(=O)C(C)=C(OC)C2=O [RENIERAMYCIN M] | 8.3 | 23 |
